This is an account of results in paper PMC5974556 (ChemistryOpen, 2018).

Data set [1] in a line: Water solubility, shake flask method in 0.1 M phosphate buffer pH 6.8. The data set is classed as physicochemical. Particulars: 37 °C, pH 6.8, aqueous buffer, thermodynamic from solid. In short, it runs like this: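 Excess solid added to 1 mL sodium phosphate buffer, pH 6.8. Two conditions: 90 min sonication at 37 °C, or 30 min sonication at 37 °C, 23 h shaking at 300 rpm, then 30 min sonication. Centrifuged 14000 rpm for 5 min, filtered (0.2 µm) at 37 °C and diluted in DMSO. Quantified by LC at maximum absorbance against standard curves; independent triplicates.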

A short description of data set [2]: Ferric reducing antioxidant power. As to conditions: chemical antioxidant capacity, n=3. The gist of the method: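 FRAP reagent made from acetate buffer, TPTZ in ethanol and FeCl3·6H2O in dilute HCl, mixed 10:1:1, with TPTZ and iron solutions fresh daily. Sample mixed with reagent 1:9, absorbance read at 593 nm after 4 min. Values expressed as Trolox equivalents by linear regression on a Trolox standard curve; α-tocopherol positive control.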

Data set [3] is described as follows: DPPH radical‐scavenging activity assay. Particulars: result in words. In short, it runs like this:
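DPPH diluted to 200 µM in MeOH and mixed with an equal volume of test compound in MeOH at various concentrations. Incubated 30 min in the dark at 30 °C, absorbance read at 515 nm. % inhibition corrected for sample absorbance without DPPH. EC50 from fit to the linear part of the curve. Trolox reference; at least three independent experiments.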
(The DPPH test is a chemical assay of radical scavenging.)

The test system of data set [4] is Caco‐2 cells. As to the kind of experiment: Mitochondria activity. Type of data set: cell-based. As to conditions: Homo sapiens, Caco-2, 72 h, read-out: Caco‐2 IC50 MTT. In short, it runs like this: (§1)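 Cells kept in DMEM+glutamax with 1% NEAA, 1% P/S and 10% FBS at 37 °C, 10% CO2. Seeded 2×10^4 per well for 24 h, then exposed 72 h to test compound at various concentrations in serum-free medium, in triplicate. MTT (5 mg/mL in PBS) added for 2 h, formazan dissolved in DMSO, read at 570 nm. IC50 from % survival; doxorubicin control; MTT and SRB data pooled, mean ± SD, n≥6.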

The test system of data set [5] is Caco‐2 cells. As to the kind of experiment: Protein content. Type of data set: cell-based. As to conditions: Homo sapiens, Caco-2, 72 h, read-out: Caco‐2 IC50 SRB. The gist of the method: (§2)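 Seeded 2×10^4 cells per well for 24 h, then treated with or without test compound for three days, in triplicate. Fixed with 50% TCA for 1 h at 4 °C, washed and dried. Stained 30 min at 4 °C with 0.4% sulforhodamine B in 1% acetic acid, rinsed with 1% acetic acid. Dye redissolved in Tris buffer, absorbance read at 490 nm. Doxorubicin control; MTT and SRB data pooled, mean ± SD, n≥6.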

In data set [6] the test system is EA.hy926 cells. As to the kind of experiment: Mitochondria activity. Type of data set: cell-based. As to conditions: Homo sapiens, EA.hy 926, 72 h, read-out: EA.hy926 IC50 MTT. The gist of the method:
as §1

For data set [7], the system named is EA.hy926 cells. Briefly: Protein content. Type of data set: cell-based. As to conditions: Homo sapiens, EA.hy 926, 72 h, read-out: EA.hy926 IC50 SRB. In short, it runs like this: as §2
For data set [8], the system named is HT‐29 cells. As to the kind of experiment: Mitochondria activity. As to conditions: Homo sapiens, HT-29, 72 h, read-out: HT‐29 IC50 MTT. The data set is classed as cell-based. The gist of the method: as §1
Data set [9] deals with HT‐29 cells. As to the kind of experiment: Protein content. The data set is classed as cell-based. As to conditions: Homo sapiens, HT-29, 72 h, read-out: HT‐29 IC50 SRB. In short, it runs like this:
as §2

Data set [10] relates to HepG2 cells. As to the kind of experiment: Mitochondria activity. The data set is classed as cell-based. Particulars: Homo sapiens, HepG2, 72 h, read-out: HepG2 IC50 MTT. In short, it runs like this:
as §1

The subject of data set [11] is HepG2 cells. As to the kind of experiment: Protein content. Type of data set: cell-based. As to conditions: Homo sapiens, HepG2, 72 h, read-out: HepG2 IC50 SRB. In short, it runs like this: as §2
The test system of data set [12] is Caco‐2 cells. Briefly: Intracellular ROS. Type of data set: cell-based, human. Particulars: protein content normalization, mean±SD, n≥3. The gist of the method:
(§3)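 Cells grown in DMEM+glutamax with 1% NEAA, 1% P/S and 10% FBS at 37 °C, 10% CO2. Seeded at 2×10^4 cells/well for 24 h, then confluent cells were exposed to test compound at 1 or 10 µM in serum-free medium, with NAC as control. Cells were washed, loaded with DCFH-DA for 30 min, then kept 1 h in phenol red-free DMEM. Fluorescence read at ex 485/em 535 nm, normalised to same-well SRB protein (490 nm) and given as % of untreated cells. Mean ± SD, n≥3; two-tailed t-test with unequal variances.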

Data set [13] relates to EA.hy926 cells. Briefly: Intracellular ROS. As to conditions: Homo sapiens. Type of data set: cell-based. In short, it runs like this: as §3
Data set [14] deals with HT‐29 cells. As to the kind of experiment: Intracellular ROS. The data set is classed as cell-based. Particulars: Homo sapiens. The gist of the method:
as §3

In data set [15] the test system is HepG2 cells. Briefly: Intracellular ROS. The data set is classed as cell-based. Particulars: Homo sapiens. The gist of the method: as §3

In brackets after ≈: the same amount, converted by molar mass. Marks after values point to notes of the source that are not given here.

As usually defined, the solubility is how much of the substance goes into solution per volume. Usually IC50 stands for the concentration at which inhibition is half-maximal. `O=C(/C=C(O)/C=C/c1cccnc1)/C=C/c1cccnc1` [compound 2, (1E,4Z,6E)‐5‐Hydroxy‐1,7‐di(pyridin‐3‐yl)hepta‐1,4,6‐trien‐3‐one]: in [1], the concentration in solution (solubility at 90 min) was 12.4 ± 0.2 µM (≈ 3.45 µg/mL). In data set [1], the solubility at 24 h came out at 9.2 ± 0.1 µM (≈ 2.56 µg/mL). For the same compound, in [2], the FRAP worked out at 0.03 Trolox equiv per μM. The “DPPH radical‐scavenging activity” value in data set [3] is listed as “no activity”. Further, the 50% inhibitory concentration (IC50) in the data set with Caco‐2 cells [4] stood at 6.9 ± 2.5 µM; in the data set with Caco‐2 cells [5], 7.3 ± 3.1 µM; in the data set on EA.hy926 cells [6] it was 7.9 ± 1.9 µM; in the data set with EA.hy926 cells [7], 11.2 ± 2.8 µM; with HT‐29 cells [8], 8.2 ± 0.8 µM; in the data set on HT‐29 cells [9], 6.1 ± 3.4 µM. Moreover, the IC50 amounted to 8.3 ± 0.7 µM in the data set with HepG2 cells [10] and 10 ± 1.6 µM with HepG2 cells [11]. Besides, the “Intracellular ROS, percentage compared to the untreated control cells (ROS/SRB), Caco‐2, 1 μM” value in the data set on Caco‐2 cells [12] (1 μM) is 104.8±15.1%. Moreover, the “Intracellular ROS, percentage compared to the untreated control cells (ROS/SRB), Caco‐2, 10 μM” value with Caco‐2 cells [12] (10 μM) is 142.7±11.9^[b] %. The activity at 1 µM in the data set on EA.hy926 cells [13] (EA.hy 926, read-out: Intracellular ROS, percentage compared to the untreated control cells (ROS/SRB), EA.hy926, 1 μM) worked out at 112 ± 1.6%; in the data set with HT‐29 cells [14] (HT-29, read-out: Intracellular ROS, percentage compared to the untreated control cells (ROS/SRB), HT‐29, 1 μM) it was 94 ± 4%; in the data set on HepG2 cells [15] (HepG2, read-out: Intracellular ROS, percentage compared to the untreated control cells (ROS/SRB), HepG2, 1 μM), 99 ± 4.6%. Besides, the activity at 10 µM in the data set with EA.hy926 cells [13] (EA.hy 926, read-out: Intracellular ROS, percentage compared to the untreated control cells (ROS/SRB), EA.hy926, 10 μM) was 116 ± 3.3%; with HT‐29 cells [14] (HT-29, read-out: Intracellular ROS, percentage compared to the untreated control cells (ROS/SRB), HT‐29, 10 μM), 127 ± 7.9%; in the data set with HepG2 cells [15] (HepG2, read-out: Intracellular ROS, percentage compared to the untreated control cells (ROS/SRB), HepG2, 10 μM), 90.4 ± 11.9%.
